Results published in ChEMBL document CHEMBL1131577, “Auxiliary agents for the peroral administration of peptide and protein drugs: synthesis and evaluation of novel pepstatin analogues” (J Med Chem, 1998).

Target: Pepsin A (Homo sapiens, UniProt P0DJD9)
Assay: Inhibitory activity against pepsin as oxidation of o-phenylenediamine by Horse radish peroxidase (Pepsin sensitive)
In short: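 Pepsin (1 mg, 40 units, per mL of 0.05 N HCl, freshly prepared) mixed with test compound serially diluted 1:2 in DMSO, then 37.5 µg horseradish peroxidase in 0.05 N HCl added; incubated 2 h at 37 °C, then diluted 1:2 in 0.05 N HCl. Residual peroxidase oxidation of o-phenylenediamine (phosphate buffer pH 6.5, H2O2) ran 10 min at room temperature, read at 492 nm. Pepstatin dilutions served as reference.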

Chain of Pepsin A (P0DJD9 whole entry): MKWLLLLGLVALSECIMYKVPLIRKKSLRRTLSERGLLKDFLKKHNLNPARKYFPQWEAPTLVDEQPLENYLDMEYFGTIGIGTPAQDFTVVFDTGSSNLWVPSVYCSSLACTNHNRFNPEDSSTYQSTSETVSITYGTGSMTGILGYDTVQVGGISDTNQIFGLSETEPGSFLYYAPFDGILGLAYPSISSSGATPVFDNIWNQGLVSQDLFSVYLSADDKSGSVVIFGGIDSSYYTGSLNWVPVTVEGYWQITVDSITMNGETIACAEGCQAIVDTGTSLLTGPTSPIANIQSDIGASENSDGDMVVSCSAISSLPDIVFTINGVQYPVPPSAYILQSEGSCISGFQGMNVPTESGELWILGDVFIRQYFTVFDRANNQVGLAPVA

Row | SMILES | IC50
1 | CCCCC(O)[C@@H](NC(=O)[C@@H](NC(=O)[C@@H](NC(=O)OC(C)(C)C)C(C)C)C(C)C)[C@@H](C)CC (stereo not given in full) | 33000 nM
2 | CCCCCCCCC(O)[C@H](CC(C)C)NC(=O)[C@@H](NC(=O)[C@@H](NC(=O)OC(C)(C)C)C(C)C)C(C)C (stereo not given in full) | 790 nM
3 | CCCCCCCCC(O)[C@H](CCC)NC(=O)[C@@H](NC(=O)[C@@H](NC(=O)OC(C)(C)C)C(C)C)C(C)C (stereo not given in full) | 1070 nM
4 | CCCCC(O)[C@H](CCC)NC(=O)[C@@H](NC(=O)[C@@H](NC(=O)OC(C)(C)C)C(C)C)C(C)C (stereo not given in full) | 910 nM
5 | CCCCCCCCC(O)[C@@H](NC(=O)[C@@H](NC(=O)[C@@H](NC(=O)OC(C)(C)C)C(C)C)C(C)C)[C@@H](C)CC (stereo not given in full) | 15000 nM
6 | CCCCCCC(O)[C@@H](NC(=O)[C@@H](NC(=O)[C@@H](NC(=O)OC(C)(C)C)C(C)C)C(C)C)[C@@H](C)CC (stereo not given in full) | 27000 nM
7 | CCCCCCC(O)[C@H](CCC)NC(=O)[C@@H](NC(=O)[C@@H](NC(=O)OC(C)(C)C)C(C)C)C(C)C (stereo not given in full) | 700 nM
8 | CCCCC(O)[C@H](CC(C)C)NC(=O)[C@@H](NC(=O)[C@@H](NC(=O)OC(C)(C)C)C(C)C)C(C)C (stereo not given in full) | 1240 nM
9 | CCCCCCC(O)[C@H](CC(C)C)NC(=O)[C@@H](NC(=O)[C@@H](NC(=O)OC(C)(C)C)C(C)C)C(C)C (stereo not given in full) | 830 nM
10 | CC(C)CC(=O)N[C@H](C(=O)N[C@H](C(=O)N[C@@H](CC(C)C)[C@@H](O)CC(=O)N[C@@H](C)C(=O)N[C@@H](CC(C)C)[C@@H](O)CC(=O)O)C(C)C)C(C)C [PEPSTATIN] | 59 nM
